Source: PubChem BioAssay
Most compounds without a hit are left out; they make up all but 12% or so of the library.
CHOP inh – blocks CHOP induction under ER stress. 220,000 compounds, 3.8% hits. CHO-K1 CHOP-promoter luciferase, tunicamycin-induced, 15-18 h. inhibition, % at 10 µM;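 active means compounds that reduced the stress-induced luciferase reporter signal by more than about 70% of percent inhibition, limit read from the data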;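 further: 0% = tunicamycin plus vehicle and 100% = wells without tunicamycin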
bCat nuc transl – beta-catenin nuclear translocation modulation. 190,000 compounds, 0.3% hits. HeLa beta-catenin nuclear translocation, immunofluorescence imaging. nuclear translocation activity, % at 5 µM;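 active means nuclear translocation activity above 50% at 5 µM, with a well cell count of 50 or more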;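 further: per-cell ratio of nuclear to cytoplasmic median beta-catenin stain intensity; plate controls were DMSO negative control for no effect and GSK-3 inhibitor IX positive control for full effect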
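System: HeLa cells, endogenous beta-catenin; compound dosing: 5 µM primary single dose, 0.1% DMSO, 0.02–20 µM confirmation series; incubation: 24 h compound exposure at 37°C, 5% CO2; signal: beta-catenin immunofluorescence imaging with DAPI; evaluation: % activation, nuclear-to-cytoplasmic median beta-catenin signal ratio per cell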
Dynein cargo inh – dynein cargo transport inhibition; 3617.4 mouse cells, GR-EGFP nuclear translocation imaging; test concentration mostly 20 µM; stimulated with dexamethasone, 1 µM; active compounds read low; z-score, hits read low; 220,000 compounds, 0.47% hits; AID 1381;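 active means plate z-score of nuclear minus cytoplasmic receptor signal below a set negative limit, without overly bright fluorescence or cell loss, cut at about -3.5 in these data, passing the limit was not always enough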;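 further: z-score of nuclear minus cytoplasmic ring GR-EGFP intensity difference per well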
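Buffer or medium: tet-free, stripped-serum medium; reagent: dexamethasone at 1.0 µM final, 30 min; incubation: 48 h induction, 1 h compound, 30 min dex at 37 °C; measured by: formaldehyde fixation, Hoechst nuclear stain, 10x automated fluorescence imaging; read-out: nuclear-to-cytoplasmic GR-EGFP distribution per well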
Lmaj promast – Leishmania major promastigote growth inhibition. inhibition, % at 10 µM. 200,000 compounds, 9% hits. Leishmania major promastigotes, resazurin fluorescence viability; in the data active means inhibition above about 50%;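 further: promastigotes grown with compound for 44 hours at 28 °C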
Autophagy mod – modulators of autophagy. MEF GFP-LC3 puncta imaging; test concentration mostly 10 µM. calls only at 10 µM (by protocol). 190,000 compounds, 0.98% hits;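 active means percentage of spot-positive cells more than 3 SD above its plate mean, without a fluorescence outlier flag or 80% toxicity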;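 further: spot-positive cell cutoff set from DMSO-treated cells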
MT stabilizer – stabilizes microtubules in HeLa cells | 200,000 compounds, 0.83% hits | HeLa tubulin immunostaining HCS, 24 h; share of cells brighter than vehicle mean+2SD | % tubulin-high responders, % at 10 µM;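 active means plate Z-score above 3 for both tubulin-high and condensed-nucleus cell shares, with cell loss under 80%, at 10 µM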;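 further: anti alpha tubulin signal scored within the nucleus-defined area of each cell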
Numbers without * were called inactive.

What do the screens show for `COc1ccc(OC(C)C(=O)NCCC2=CCCCC2)cc1` (centres undefined)?
CHOP inh: 4; bCat nuc transl: 0; Dynein cargo inh: 1.1; Lmaj promast: 10; Autophagy mod: inactive; MT stabilizer: 4

How did COC(=O)C1CCN(S(=O)(=O)Cc2ccccc2)CC1 do in these assays?
CHOP inh: -3; bCat nuc transl: -4; Dynein cargo inh: -0.37; Lmaj promast: -7; Autophagy mod: inactive; MT stabilizer: 6

What do the screens show for `Cn1cc(CN2CCCC(CO)(Cc3cccc(Cl)c3)C2)cn1` (centres undefined)?
CHOP inh: 22; bCat nuc transl: -2; Dynein cargo inh: -0.42; Lmaj promast: 81*; Autophagy mod: inactive; MT stabilizer: 1

Results for COCCCNC(=O)Nc1ccc(Br)cc1Cl ?
CHOP inh: 20; Dynein cargo inh: -0.71; Lmaj promast: -7; Autophagy mod: inactive; MT stabilizer: 2

How did O=C(Cn1nnc(-c2cccc(C(F)(F)F)c2)n1)NC(=O)NCc1ccco1 do in these assays?
CHOP inh: 90*; bCat nuc transl: -3; Dynein cargo inh: -0.42; Lmaj promast: 6; Autophagy mod: inactive; MT stabilizer: 3

Results for COc1ccc(NC(=O)CSc2nc3ccccc3c(=O)n2CCC(=O)N2CCCCC2)cc1 ?
CHOP inh: 5; Dynein cargo inh: 2.6; Lmaj promast: 70*; Autophagy mod: inactive; MT stabilizer: 5

How did CCOc1ccc(NC(=O)c2sc(NC(C)=O)c(C(=O)OC)c2C)cc1 do in these assays?
CHOP inh: 73*; bCat nuc transl: -2; Dynein cargo inh: 0.6; Lmaj promast: -4; Autophagy mod: inactive; MT stabilizer: 1

How did Cc1cc2ccccn2c1C(=O)c1ccc(N/N=C/c2ccc(C(=O)O)cc2)c([N+](=O)[O-])c1 do in these assays?
CHOP inh: 103*; bCat nuc transl: 0; Dynein cargo inh: -0.58

How did Cc1ccc(CSc2nnc(-c3ccc(S(=O)(=O)N4CCCC4)cc3)o2)cc1 do in these assays?
CHOP inh: 46; bCat nuc transl: 1; Dynein cargo inh: -0.57; Lmaj promast: 6; Autophagy mod: inactive; MT stabilizer: 1

What do the screens show for `Cc1[nH]c2ccccc2c1C(=O)CCl`?
CHOP inh: -50; bCat nuc transl: 4; Dynein cargo inh: -3; Lmaj promast: 99*; Autophagy mod: active; MT stabilizer: 2

Results for CCCN(CCC)CCCNc1ccc(C(=O)Nc2cccc(OC)c2)cc1[N+](=O)[O-] ?
CHOP inh: 5; Dynein cargo inh: 0.31; Lmaj promast: 98*; Autophagy mod: inactive; MT stabilizer: 2

How did Clc1ccc(NC2(c3nnnn3C3CCCCC3)CCCCC2)cc1 do in these assays?
CHOP inh: -11; bCat nuc transl: 0; Dynein cargo inh: -0.95; Lmaj promast: 3; Autophagy mod: inactive; MT stabilizer: 3

What do the screens show for `CS(=O)(=O)N1CCN(C(=O)COc2ccccc2)CC1`?
CHOP inh: 1; bCat nuc transl: -1; Dynein cargo inh: 2.3; Lmaj promast: 11; Autophagy mod: active; MT stabilizer: 3

Results for CC(C)OCc1c(C(=O)OC/C(O)=C(\C#N)c2nc3ccccc3[nH]2)oc2ccccc12 ?
CHOP inh: 38; bCat nuc transl: 0; Dynein cargo inh: -0.36; Lmaj promast: -5; Autophagy mod: inactive; MT stabilizer: 2

How did OC(CN1CCN(Cc2ccccc2)CC1)c1ccccc1 (centres undefined) do in these assays?
CHOP inh: -9; bCat nuc transl: -3; Dynein cargo inh: -0.47; Lmaj promast: 69*; Autophagy mod: inactive; MT stabilizer: 2

How did O=C(O)CCCCCCCCCCP(=O)(c1ccccc1)c1ccccc1 do in these assays?
CHOP inh: 9; bCat nuc transl: 0; Dynein cargo inh: -0.54

How did COCCN(Cc1cc2cc(C)ccc2n2nnnc12)C(=S)Nc1ccc(C)cc1 do in these assays?
CHOP inh: -2; bCat nuc transl: -2; Dynein cargo inh: -0.077; Lmaj promast: 57*; Autophagy mod: inactive; MT stabilizer: 4

What do the screens show for `Cc1cccc(CN2C(=O)c3ccccc3Sc3ccc(C(=O)NCCN4CCOCC4)cc32)c1`?
CHOP inh: 7; bCat nuc transl: 2; Dynein cargo inh: -0.099; Lmaj promast: 100*; Autophagy mod: inactive; MT stabilizer: 3
